NR2E3 ag-1: agonists of human nuclear receptor NR2E3 | Q9Y5X4 | GST-NR2E3/biotin-RetCOR TR-FRET, 1536-well | inhibition of corepressor binding, % at 4.78 µM | 0.12% of 320,000 active;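 active means percent inhibition above the cutoff of mean plus 3 SD of all tested compounds, set per screening campaign, cut at about 20% in these data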;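 further: 0% = DMSO wells and 100% = biotin wells as full block of FRET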
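System: GST-tagged NR2E3 plus biotinylated RetCOR corepressor; Amount: 1.35 nM GST-tagged NR2E3 final; Dosing: single nominal compound dose of 4.8 µM; Schedule: 5 h incubation at 4 °C; Technique: TR-FRET with europium anti-GST and streptavidin-D2, 340 nm excitation; Controls: biotin wells as high control, 0.6% DMSO wells as low control.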
SMARCA2 act: increases SMARCA2 function in MMTV reporter cells; activation, % at 9.1 µM; MG213 cells, MMTV-luciferase reporter, dexamethasone, overnight; 1% of 370,000 active; in the data active means activation above about 7.8%;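 further: 0% = vehicle wells and 100% = reference activator wells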
DAX1 inh-1: inhibits human nuclear receptor DAX1; P51843; HEK293 Gal4-DAX1 luciferase reporter, luminescence; inhibition, % at 6.75 µM; 0.99% of 340,000 active; AID 504766;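 active means inhibition above the mean over all tested compounds plus 3 SD, cut at about 4.2% in these data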;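 further: 0% = DAX1-transfected cells with DMSO and 100% = empty-vector control cells with DMSO; inhibition shows as a rise in luminescence from relieved DAX1 repression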
Target sequence (P51843 207-470 limits assumed): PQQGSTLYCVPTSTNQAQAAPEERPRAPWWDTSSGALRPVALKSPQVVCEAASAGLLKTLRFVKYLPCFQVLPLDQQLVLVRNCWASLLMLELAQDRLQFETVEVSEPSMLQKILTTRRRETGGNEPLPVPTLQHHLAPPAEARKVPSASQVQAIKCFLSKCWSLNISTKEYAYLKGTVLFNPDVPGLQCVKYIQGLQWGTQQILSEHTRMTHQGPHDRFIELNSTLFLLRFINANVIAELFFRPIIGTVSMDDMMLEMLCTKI
NR2E3 ag-2: agonists of human NR2E3 nuclear receptor; Q9Y5X4; CHO-S Gal4-NCOR/VP16-NR2E3 two-hybrid, luciferase; inhibition of corepressor binding, % at 3.98 µM; 0.35% of 360,000 active; AID 602229;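 active means inhibition above the mean of all tested compounds plus 3 SD, cut at about 70% in these data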;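 further: 0% = DMSO with NR2E3 transfected cells and 100% = cells lacking NR2E3 construct; higher means lower luciferase signal from less NR2E3 corepressor binding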
GASC-1 inh: human JMJD2C demethylase inhibition; Q9H3R0; inhibition, % at 2.35 µM; 0.069% of 330,000 active; GST-JMJD2C(1-420) H3K9me3 demethylation, DELFIA europium;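 active means more than half of a compound's replicate wells show inhibition beyond 50%, single wells judged on their own value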;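 further: signal counts dimethyl H3K9 product captured on neutravidin plate; 0% = median of DMSO wells and 100% = 0.3 times that DMSO median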
DAX1 inh-2: blocks DAX1 repression of SF-1 activated StAR promoter; inhibition, % at 6.8 µM; 1.1% of 370,000 active; HEK293T StAR-luciferase reporter, SF-1/DAX-1 repression relief;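 active means inhibition above the mean over all tested compounds plus 3 SD, cut at about 3.6% in these data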;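 further: 0% = DAX-1 cells with DMSO and 100% = cells lacking DAX-1 with DMSO; higher inhibition means more luminescence from relief of DAX-1 repression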
SMARCA2 act conf: confirmation of SMARCA2 (BRM) function activators | shares compounds with SMARCA2 act | MG213 cells, MMTV-luciferase with dexamethasone, luminescence, overnight; MG213 cells expressing E1A, Rb sequestered; DMSO wells 0%, reference activator 100% | activation, % at 9.1 µM | 30% of 3,500 active | AID 652260;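 active means activation above its plate's cutoff, the mean activation of tested wells plus 3 SD, cut at about 7.9% in these data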
VP16 Luc act: GAL4-VP16 reporter activation counter-screen. shares compounds with SMARCA2 act. HEK293 GAL4-VP16 pG5luc reporter, luciferase luminescence; scaled: DMSO wells 0%, SAHA wells 100%. activation, % at 9.1 µM. 41% of 3,500 active. AID 686939;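 active means activation above the solvent-only control well mean plus 3 SD, averaged across control plates, cut at about 5.2% in these data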
Numbers without * were called inactive; . = no result given. Rows were chosen to be rich in hits. Some 3.2% of all compounds tested hit in one or more screens of this group.

SMILES	NR2E3 ag-1	SMARCA2 act	DAX1 inh-1	NR2E3 ag-2	GASC-1 inh	DAX1 inh-2	SMARCA2 act conf	VP16 Luc act
CC(C)NC(=O)CCn1nnc(-c2cccs2)n1	.	1.6	.	.	.	0.0	.	.
CCCCNC(=O)C[C@H]1C[C@@]2(C(=O)OCC)CCCC3=C2N(CCC3)C1=O	.	4.0	.	.	.	0.1	.	.
O=C(Nc1nnc(C2CCCO2)s1)c1ccc(Br)cc1 (stereo not drawn)	-0.3	4.2	0.5	-54.3	1.6	1.6	.	.
COC(=O)C[C@@H]1CC[C@H]2[C@H](COc3ccc(NC(=O)C4CCC4)cc3C(=O)N2C)O1	.	-3.9	.	.	.	-0.3	.	.
COc1ccccc1CN1CCSCC1	-1.2	9.8*	-0.7	-6.8	6.7	0.0	-1.0	-1.0
CN(CC(=O)Nc1ccccc1Br)C(=O)C1CCN(C(=O)c2ccc(Cl)cc2)CC1	-2.1	-1.6	0.7	-9.9	3.5	0.7	.	.
CCc1cccc(C)c1NC(=O)CN1C(=O)c2ccccc2S1(=O)=O	-1.4	-0.2	2.0	-15.1	2.1	-0.4	.	.
Cc1ccc(-c2nn(-c3ccc(F)cc3)cc2C(=O)N2CCN(C3CCS(=O)(=O)C3)CC2)cc1 (stereo not drawn)	2.0	9.5*	1.0	3.2	4.4	1.4	4.3	1.9
OC(c1ccc(Cl)cc1)c1ncc(-c2ccc(Oc3ccccc3)cc2)[nH]1 (stereo not drawn)	.	-7.9	.	2.5	.	-1.9	.	.
COc1ccc(C2N(c3cc(Cl)ccc3OC)C(=O)C3CCCN32)c(OC)c1 (stereo not drawn)	1.3	9.5*	2.6	-54.4	-1.1	-0.7	2.6	-0.2
COC(=O)c1cc(-c2ccc(C(C)=O)cc2)c(=O)n2c1CCC2	.	-0.2	.	.	.	0.1	.	.
NC(=O)c1cc2ccc(O)cc2oc1=NCc1ccccc1	-1.9	1.1	0.7	5.1	2.7	1.4	.	.
CCOC(=O)c1ccc(COC(=O)c2ccc3c(c2)-c2ccccc2C3=O)cc1	-0.2	8.9*	1.0	5.0	3.2	-0.5	-4.1	2.2
O=C(NCCCc1ccccc1)c1ccc(Br)o1	-1.4	9.7*	1.4	-10.9	1.9	0.9	0.6	0.2
CN1C(=S)SC2CS(=O)(=O)CC21C (stereo not drawn)	4.8	11.8*	2.3	-19.8	7.8	-0.1	-3.5	-1.1
O=C(CSc1nnc(-c2ccccn2)o1)Nc1ccccc1Cl	4.1	8.0*	0.0	-106.9	-12.0	1.7	13.3*	11.7*
COc1c(C)cccc1C(=O)Nc1ccc(N2CCOCC2)c(Cl)c1	4.4	8.5*	1.6	-135.4	-2.2	3.2	3.5	14.4*
CCN1/C(=C/c2ccc3cc(C)ccc3[n+]2C)Sc2ccc3sccc3c21	.	-8.6	-2.6	65.7	.	-2.5	.	.
CNc1nc(C)nc(-c2ccccc2O)n1	0.9	8.7*	-0.3	-31.0	5.6	1.4	7.6	5.1*
O=C(Cc1c[nH]c2ccccc12)Nc1ccc(Nc2cccnc2)c(-c2ccc(-c3ccccc3)cc2F)c1	.	-3.3	.	.	.	-1.9	.	.
CCCCCCCCNc1nc(Cl)nc(NCc2ccco2)n1	-1.5	11.1*	-0.1	9.4	4.4	0.3	0.3	-0.3
CC(=O)N1CCN(c2ccc(NS(=O)(=O)c3ccc(C)cc3)cc2)CC1	0.7	-1.6	0.3	-16.6	7.0	0.0	.	.
Cc1cc(OCc2cn3cccnc3n2)ccc1Cl	-2.3	8.4*	0.5	-48.4	24.1	0.8	8.5*	5.6*
O=C(c1cc(Cl)ccc1Cl)N1CCOCC1	3.1	10.5*	-1.2	-6.7	9.3	-0.2	8.2*	1.4
CC(=O)N1CCN(C(=O)C2CCCN(C(=O)c3ccc4c(c3)NC(=O)CS4)C2)CC1 (stereo not drawn)	.	-4.3	.	.	.	-0.1	.	.

Source: PubChem
